According to ChEMBL document CHEMBL3259664, “Optimization of an imidazopyridazine series of inhibitors of Plasmodium falciparum calcium-dependent protein kinase 1 (PfCDPK1)” (J Med Chem, 2014):

Assays:
[1] = Oral bioavailability in rat at 21 mg/kg; format: ADME, organism-based; details: in vivo
Rattus norvegicus [2] = assay: Half life in rat at […], iv; format: ADME, organism-based; set-up: dose 4.5 mg/kg, route intravenous; details: in vivo
Rattus norvegicus [3] = assay: Volume of distribution in rat at […], iv and 21 mg/kg, po; format: ADME, organism-based; details: in vivo
[4] = Lipophilicity, log D of the compound; format: physicochemical; details: octanol/water
[5] = Metabolic stability in mouse liver microsomes assessed as compound remaining measured at 30 mins; format: ADME; details: read-out: Stability
[6] = Metabolic stability in human liver microsomes assessed as compound remaining measured at […]; format: ADME; details: read-out: Stability
[7] = Total plasma concentration in NMRI mouse infected with Plasmodium berghei ANKA at 50 mg/kg, po qd administered on day 1 to 3 post infection measured at 1 hr post last dose; format: ADME, organism-based; set-up: dose 50 mg/kg, route oral
Procedure, shortened: (§1)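 4-day Peters test in groups of 3 mice infected iv on day 0. Oral dosing was 50 mg/kg once daily at 4, 24, 48 and 72 h post-infection. The monohydrochloride salt was dissolved in 30:70 EtOH/Tween-80 and diluted 10-fold with water. Blood was sampled for total plasma compound levels.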

[8] = Total plasma concentration in NMRI mouse infected with Plasmodium berghei ANKA at 50 mg/kg, po qd administered on day 1 to 3 post infection measured at 4 hrs post last dose; format: ADME, organism-based; set-up: dose 50 mg/kg, route oral; procedure, shortened: as §1

| Compound | logD [4] | remaining at 0.5 h [5] [%] | remaining [6] [%] | also measured |
| --- | --- | --- | --- | --- |
| CN1CCC(Nc2ccc3ncc(-c4ccc(Nc5ncccc5F)cc4)n3n2)CC1.Cl |  |  |  | bioavailability [1]: 70%; t1/2 (Rattus norvegicus [2]): 4 h; Vd (Rattus norvegicus [3]): 8 L/kg |
| Fc1cccnc1Nc1ncc(-c2cnc3ccc(NCCN4CCOCC4)nn23)cn1 | 2.9 |  |  |  |
| N[C@H]1CC[C@H](Nc2ccc3ncc(-c4cnc(Nc5ncccc5F)nc4)n3n2)CC1 | 0.2 | 85 | 93 |  |
| CN1CCC(Nc2ccc3ncc(-c4ccc(Nc5ncccc5F)nc4)n3n2)CC1 | 3.1 | 57 | 77 |  |
| Fc1cccnc1Nc1ncc(-c2cnc3ccc(NCCN4CCCC4)nn23)cn1 | 1.5 |  |  |  |
| Cc1ccc(F)c(Nc2ccc(-c3cnc4ccc(N[C@H]5CC[C@H](N)CC5)nn34)cc2)n1 | 2.2 | 90 | 83 |  |
| Cc1ccc(Nc2ncc(-c3cnc4ccc(N[C@H]5CC[C@H](N)CC5)nn34)cn2)nc1 | 1.1 | 100 | 92 |  |
| Fc1cccnc1Nc1ncc(-c2cnc3ccc(NC4CCNC4)nn23)cn1 (racemic) | 0.4 |  |  |  |
| Fc1cccnc1Nc1ncc(-c2cnc3ccc(N4CCNCC4)nn23)cn1 | 0.7 |  |  |  |
| N[C@H]1CC[C@H](Nc2ccc3ncc(-c4ccc(Nc5ncc(Cl)cc5F)cc4)n3n2)CC1 | 3.1 | 57 | 77 |  |
| N[C@H]1CC[C@H](Nc2ccc3ncc(-c4cnc(Nc5ccccc5)nc4)n3n2)CC1 | 1.6 | 92 | 89 |  |
| CN1CCC(Nc2ccc3ncc(-c4ccc(Nc5ncc(Cl)cc5F)cc4)n3n2)CC1 | 3.7 | 61 | 86 |  |
| Fc1cccnc1Nc1ncc(-c2cnc3ccc(N[C@H]4CC[C@H](N5CCOCC5)CC4)nn23)cn1 | 3.2 |  |  |  |
| Cc1ccc2ncc(-c3cnc(Nc4ncccc4F)nc3)n2n1 | 2.5 |  |  |  |
| CN1CCC(Nc2ccc3ncc(-c4cnc(Nc5ncccc5F)nc4)n3n2)C1 (racemic) | 1.5 |  |  |  |
| CN1CCC(Oc2ccc3ncc(-c4cnc(Nc5ncccc5F)nc4)n3n2)C1 (racemic) | 1.5 |  |  |  |
| N[C@H]1CC[C@H](Nc2ccc3ncc(-c4cnc(Nc5ncc(C(F)(F)F)cc5F)nc4)n3n2)CC1 | 1.6 | 93 | 69 |  |

| Compound | logD [4] | remaining at 0.5 h [5] [%] | remaining [6] [%] | also measured |
| --- | --- | --- | --- | --- |
| CN1CCC(Nc2ccc3ncc(-c4ccc(Nc5ncccc5F)cc4)n3n2)CC1 | 3.2 | 47 | 80 | concentration at 1 h [7]: 1660 ng/mL; concentration at 4 h [8]: 1460 ng/mL |
| N[C@H]1CC[C@H](Nc2ccc3ncc(-c4cnc(Nc5ccccn5)nc4)n3n2)CC1 | 1.1 | 93 | 99 |  |
| CN1CCC(Nc2ccc3ncc(-c4ccc(Nc5ncc(F)cc5F)cc4)n3n2)CC1 | 3.7 | 58 | 78 |  |
| CN1CCC(Oc2ccc3ncc(-c4cnc(Nc5ncccc5F)nc4)n3n2)CC1 | 1.5 |  |  |  |
| CN1CCC(Nc2ccc3ncc(-c4ccc(Nc5ccc(C(F)(F)F)cn5)cc4)n3n2)CC1 | 3.7 | 85 | 81 |  |
| Fc1cccnc1Nc1ccc(-c2cnc3ccc(N[C@H]4CC[C@H](N5CCCC5)CC4)nn23)cc1 | 3.3 | 82 | 60 |  |
| CN1CCN(CCNc2ccc3ncc(-c4cnc(Nc5ncccc5F)nc4)n3n2)CC1 | 1.6 |  |  |  |
| N[C@H]1CC[C@H](Nc2ccc3ncc(-c4cnc(NCc5ccccn5)nc4)n3n2)CC1 | 0.4 | 95 | 95 |  |
| N[C@H]1CC[C@H](Nc2ccc3ncc(-c4ccc(Nc5ncc(F)cc5F)cc4)n3n2)CC1 | 2 | 87 | 68 |  |
| Cc1ccc(F)c(Nc2ccc(-c3cnc4ccc(NC5CCN(C)CC5)nn34)cc2)n1 | 3.5 | 52 | 77 |  |
| CN1CCN(c2ccc3ncc(-c4cnc(Nc5ncccc5F)nc4)n3n2)CC1 | 2.2 |  |  |  |
| CN1CCC(Nc2ccc3ncc(-c4cnc(Nc5ncccc5F)nc4)n3n2)CC1 | 1.4 | 85 | 98 |  |
| CN1CCC(Cc2ccc3ncc(-c4cnc(Nc5ncccc5F)nc4)n3n2)CC1 | 1.3 |  |  |  |
| CN1CCC(Nc2ccc3ncc(-c4ccc(Nc5cccc(C(F)(F)F)n5)cc4)n3n2)CC1 | 3.4 | 73 | 80 |  |
| Fc1cccnc1Nc1ncc(-c2cnc3ccc(N[C@H]4CC[C@H](N5CCCC5)CC4)nn23)cn1 | 1.9 |  |  |  |
| Fc1cccnc1Nc1ccc(-c2cnc3ccc(N[C@H]4CC[C@H](N5CCCC5)CC4)nn23)cn1 | 2.8 | 88 | 71 |  |
